Legend:
Rattus norvegicus [1] = species on record: Rattus norvegicus; experiment: Effect of haloperidol on the regional distribution of compound in the rat brain cortex (n=4) [0.32 (0.29-0.38)]; format: ADME, organism-based, Cerebral cortex; conditions: in vivo
Rattus norvegicus [2] = species on record: Rattus norvegicus; experiment: Tissue distribution in rat heart after 30 minutes (n=3); format: ADME, organism-based; conditions: in vivo, 0.5 h
Procedure, shortened: (§1)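 Male Wistar rats (200-350 g) under ether, iv [125I]tracer (3-5 μCi in 0.1 mL 50% aqueous EtOH). At 5, 30, 60 or 180 min, blood taken by cardiac puncture and the rat killed by cardiectomy. Organs weighed and γ-counted against 1:100 dilutions of the injected dose; results in % injected dose/g, with range.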

Rattus norvegicus [3] = species on record: Rattus norvegicus; experiment: Ratio of tissue distribution between rat heart and blood after 30 min; format: ADME, organism-based; conditions: other tissue, 0.5 h
Procedure, shortened: (§2)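 Male Wistar rats (200-350 g) under ether anesthesia; radiotracer (3-5 μCi in 0.1 mL 50% aqueous ethanol) given iv. At 5, 30, 60 and 180 min, blood was drawn by cardiac puncture and animals were killed by cardiectomy. Organs were weighed and γ-counted against a 1:100 dilution of the injected dose. Results are given as % injected dose/g tissue; ratios are taken between tissue levels.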

Rattus norvegicus [4] = species on record: Rattus norvegicus; experiment: Regional kinetics in the rat brain caudate-putamen at 120 minutes; format: ADME, organism-based; conditions: in vivo, 2 h
Procedure, shortened: (§3)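 Male Wistar rats (n = 4 per time point) under ether received (+)-radiotracer iv (2 μCi in 100 μL 50% aqueous EtOH). They were killed at 30, 120 or 180 min. Brains were partially frozen and dissected into striatum, cerebellum, cortex and remainder. Regions were γ-counted against injected-dose dilutions and expressed as % injected dose/g tissue.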

Rattus norvegicus [5] = species on record: Rattus norvegicus; experiment: Effect of 4-aminobenzovesamicol on the regional distribution of compound in the rat cerebellum (n=4) [0.12 (0.10-0.13)]; format: ADME, organism-based; conditions: in vivo
Rattus norvegicus [6] = species on record: Rattus norvegicus; experiment: Tissue distribution in rat lung after 180 minutes (n=3); format: ADME, organism-based; conditions: in vivo, 3 h; procedure, shortened: as §1
Rattus norvegicus [7] = species on record: Rattus norvegicus; experiment: Tissue distribution in rat gonads after 60 minutes (n=3); format: ADME, organism-based, Gonad; conditions: in vivo, 1 h; procedure, shortened: as §1
Rattus norvegicus [8] = species on record: Rattus norvegicus; experiment: Tissue distribution in rat kidney after 180 minutes (n=3); format: ADME, organism-based; conditions: in vivo, 3 h; procedure, shortened: as §2
Rattus norvegicus [9] = species on record: Rattus norvegicus; experiment: Ratio of effect 4-aminobenzovesamicol on regional distribution between rat brain caudate and cerebellum; format: ADME, organism-based; conditions: in vivo
Rattus norvegicus [10] = species on record: Rattus norvegicus; experiment: Tissue distribution in rat brain after 180 minutes (n=3); format: ADME, organism-based; conditions: in vivo, 3 h; procedure, shortened: as §1
Rattus norvegicus [11] = species on record: Rattus norvegicus; experiment: Tissue distribution in rat spleen after 180 minutes (n=3); format: ADME, organism-based; conditions: in vivo, 3 h; procedure, shortened: as §2
Rattus norvegicus [12] = species on record: Rattus norvegicus; experiment: Regional kinetics in the remainder of rat brain at 120 minutes; format: ADME, organism-based; conditions: in vivo, 2 h; procedure, shortened: as §3
Rattus norvegicus [13] = species on record: Rattus norvegicus; experiment: Effect of 4-aminobenzovesamicol on the regional distribution of compound in the rat brain caudate-putamen (n=4) [0.40 (0.35-0.47)]; format: ADME, organism-based; conditions: in vivo
Rattus norvegicus [14] = species on record: Rattus norvegicus; experiment: Tissue distribution in rat lung after 30 minutes (n=3); format: ADME, organism-based; conditions: in vivo, 0.5 h; procedure, shortened: as §2
Rattus norvegicus [15] = species on record: Rattus norvegicus; experiment: Tissue distribution in rat thyroid after 180 minutes (n=3); format: ADME, organism-based, Thyroid gland; conditions: in vivo, 3 h; procedure, shortened: as §2
Rattus norvegicus [16] = species on record: Rattus norvegicus; experiment: Tissue distribution in rat muscle after 180 minutes (n=3); format: ADME, organism-based; conditions: in vivo, 3 h; procedure, shortened: as §2
Rattus norvegicus [17] = species on record: Rattus norvegicus; experiment: Effect of haloperidol on the regional distribution of compound in the rat cerebellum (n=4) [0.22 (0.18-0.24)]; format: ADME, organism-based; conditions: in vivo
Rattus norvegicus [18] = species on record: Rattus norvegicus; experiment: Tissue distribution in rat kidney after 60 minutes (n=3); format: ADME, organism-based; conditions: in vivo, 1 h; procedure, shortened: as §2
Rattus norvegicus [19] = species on record: Rattus norvegicus; experiment: Tissue distribution in rat muscle after 30 minutes (n=3); format: ADME, organism-based; conditions: in vivo, 0.5 h; procedure, shortened: as §1
Rattus norvegicus [20] = species on record: Rattus norvegicus; experiment: Tissue distribution in rat muscle after 5 minutes (n=3); format: ADME, organism-based; conditions: in vivo; procedure, shortened: as §2
Rattus norvegicus [21] = species on record: Rattus norvegicus; experiment: Effect of vesamicol on the accumulation in rat muscle [0.16 (0.15-0.20)]; format: ADME, organism-based, Muscle tissue; conditions: in vivo
Procedure, shortened: (§4)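 Male Wistar rats. Pretreatment at t = 0 was iv vehicle (50% aqueous EtOH) or iv dl-vesamicol (1.01 μmol/kg). At 15 min, iv [125I]tracer (2.0 μCi in 100 μL 50% aqueous EtOH) was given; rats were killed 30 min later. Tissues were weighed and γ-counted, and values expressed as % injected dose/g; n = 4 per group.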

Rattus norvegicus [22] = species on record: Rattus norvegicus; experiment: Regional kinetics in the rat cerebellum at 120 minutes; format: ADME, organism-based; conditions: in vivo, 2 h
Procedure, shortened: (§5)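 Male Wistar rats under ether anaesthesia, iv (+)-[125I]tracer (2 μCi in 100 μL 50% aqueous EtOH); killed at 30, 120 or 180 min. Brains partially frozen and dissected into striatum, cerebellum, cortex and remainder, then counted for radioactivity. Results are % injected dose/g, calculated against counted dilutions of the injected dose.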

Rattus norvegicus [23] = species on record: Rattus norvegicus; experiment: Regional kinetics in the rat brain cortex at 180 minutes; format: ADME, organism-based; conditions: in vivo, 3 h; procedure, shortened: as §5
[24] = Ratio of tissue distribution between rat heart and blood after 5 min; format: ADME, organism-based; conditions: heart and blood; procedure, shortened: as §2
Rattus norvegicus [25] = species on record: Rattus norvegicus; experiment: Effect of vesamicol on the accumulation in rat liver [2.01 (1.65-3.34)]; format: ADME, organism-based; conditions: in vivo
Procedure, shortened: (§6)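 Male Wistar rats (n = 4/group) given iv vehicle (100 μL 50% aqueous EtOH) or dl-vesamicol (1.01 μmol/kg); 15 min later iv radiotracer (2.0 μCi in 100 μL 50% aqueous EtOH); killed 30 min post-tracer. Blood by cardiac puncture, organs weighed and γ-counted vs 1:100 injected-dose dilution; % dose/g tissue (range); tissue/blood ratios.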

Rattus norvegicus [26] = species on record: Rattus norvegicus; experiment: Regional kinetics in the rat cerebellum at 30 minutes; format: ADME, organism-based; conditions: in vivo, 0.5 h; procedure, shortened: as §3
Rattus norvegicus [27] = species on record: Rattus norvegicus; experiment: Ratio of tissue distribution between rat brain and blood after 180 min; format: ADME, organism-based; conditions: 3 h
Procedure, shortened: (§7)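 Male Wistar rats (200-350 g) under ether anesthesia, iv radiotracer (3-5 μCi in 0.1 mL 50% aqueous ethanol). At 5, 30, 60, 180 min blood taken by cardiac puncture, animal killed by cardiectomy; organs weighed, γ-counted against 1:100 injected-dose dilution; % injected dose/g tissue; brain/blood ratio.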

Rattus norvegicus [28] = species on record: Rattus norvegicus; experiment: Regional kinetics in the rat brain cortex at 120 minutes; format: ADME, organism-based; conditions: in vivo, 2 h; procedure, shortened: as §3
Rattus norvegicus [29] = species on record: Rattus norvegicus; experiment: Ratio of regional kinetics between rat brain caudate and cerebellum at 120 minutes; format: ADME, organism-based; conditions: in vivo, 2 h
Procedure, shortened: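 Male Wistar rats (n = 4/group) under ether anesthesia, iv (+)-[125I]MIBT (2 μCi in 100 μL 50% aqueous EtOH); killed at 30, 120, 180 min. Brains partially frozen, dissected into striatum, cerebellum, cortex and remainder; radioactivity counted, % dose/g vs injected-dose dilutions; caudate/cortex and caudate/cerebellum ratios.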

Rattus norvegicus [30] = species on record: Rattus norvegicus; experiment: Tissue distribution in rat gonads after 180 minutes (n=3); format: ADME, organism-based, Gonad; conditions: in vivo, 3 h; procedure, shortened: as §2
Rattus norvegicus [31] = species on record: Rattus norvegicus; experiment: Tissue distribution in rat gonads after 30 minutes (n=3); format: ADME, organism-based, Gonad; conditions: in vivo, 0.5 h; procedure, shortened: as §2
Rattus norvegicus [32] = species on record: Rattus norvegicus; experiment: Tissue distribution in rat lung after 60 minutes (n=3); format: ADME, organism-based; conditions: in vivo, 1 h; procedure, shortened: as §2
Rattus norvegicus [33] = species on record: Rattus norvegicus; experiment: Tissue distribution in rat brain after 30 minutes (n=3); format: ADME, organism-based; conditions: in vivo, 0.5 h; procedure, shortened: as §2
Rattus norvegicus [34] = species on record: Rattus norvegicus; experiment: Regional kinetics in the rat brain caudate-putamen at 180 minutes; format: ADME, organism-based; conditions: in vivo, 3 h; procedure, shortened: as §3
Rattus norvegicus [35] = species on record: Rattus norvegicus; experiment: Tissue distribution in rat blood after 180 minutes (n=3); format: ADME, organism-based; conditions: in vivo, 3 h; procedure, shortened: as §2
Rattus norvegicus [36] = species on record: Rattus norvegicus; experiment: Effect of vesamicol on the accumulation in rat heart [0.25 (0.21-0.30)]; format: ADME, organism-based; conditions: in vivo; procedure, shortened: as §4
Rattus norvegicus [37] = species on record: Rattus norvegicus; experiment: Tissue distribution in rat gonads after 5 minutes (n=3); format: ADME, organism-based, Gonad; conditions: in vivo; procedure, shortened: as §2
Rattus norvegicus [38] = species on record: Rattus norvegicus; experiment: Tissue distribution in rat heart after 5 minutes (n=3); format: ADME, organism-based; conditions: in vivo; procedure, shortened: as §2
[39] = Ratio of tissue distribution between rat brain and blood after 5 min; format: ADME, organism-based; conditions: brain and blood; procedure, shortened: as §7
Rattus norvegicus [40] = species on record: Rattus norvegicus; experiment: Ratio of effect haloperidol on regional distribution between rat brain caudate and cerebellum; format: ADME, organism-based; conditions: in vivo
Rattus norvegicus [41] = species on record: Rattus norvegicus; experiment: Tissue distribution in rat spleen after 30 minutes (n=3); format: ADME, organism-based; conditions: in vivo, 0.5 h; procedure, shortened: as §2
Rattus norvegicus [42] = species on record: Rattus norvegicus; experiment: Effect of vesamicol on the accumulation in rat kidney [1.76 (1.55-2.08)]; format: ADME, organism-based; conditions: in vivo; procedure, shortened: as §6
Rattus norvegicus [43] = species on record: Rattus norvegicus; experiment: Tissue distribution in rat kidney after 5 minutes (n=3); format: ADME, organism-based; conditions: in vivo; procedure, shortened: as §2
Rattus norvegicus [44] = species on record: Rattus norvegicus; experiment: Tissue distribution in rat heart after 180 minutes (n=3); format: ADME, organism-based; conditions: in vivo, 3 h; procedure, shortened: as §2

In the case of O[C@@H]1CCN(Cc2cccc([125I])c2)C[C@H]1N1CCC(c2ccccc2)CC1 (stereo in doubt; (+)), the Dose/g (Rattus norvegicus [1]) is reported as 0.21%, the Dose/g (Rattus norvegicus [2]) is reported as 0.26% and the Ratio (Rattus norvegicus [3]) is reported as 2.33. For the same compound, the Dose/g (Rattus norvegicus [4]) was 0.67%, the Dose/g (Rattus norvegicus [5]) was 0.11% and the Dose/g (Rattus norvegicus [6]) was 0.39%. The Dose/g (Rattus norvegicus [7]) was 0.17%, the Dose/g (Rattus norvegicus [8]) was 0.5% and the Ratio (Rattus norvegicus [9]) was 2.07. For the same compound, the Dose/g (Rattus norvegicus [10]) was 0.15%, the Dose/g (Rattus norvegicus [11]) was 0.44% and the Dose/g (Rattus norvegicus [12]) was 0.4%. It also gave a Dose/g (Rattus norvegicus [13]) of 0.23%, a Dose/g (Rattus norvegicus [14]) of 1.21% and a Dose/g (Rattus norvegicus [15]) of 13.13%. For the same compound, the Dose/g (Rattus norvegicus [16]) was 0.08%, the Dose/g (Rattus norvegicus [17]) was 0.09% and the Dose/g (Rattus norvegicus [18]) was 0.87%. It also gave a Dose/g (Rattus norvegicus [19]) of 0.16%, a Dose/g (Rattus norvegicus [20]) of 0.34% and a Dose/g (Rattus norvegicus [21]) of 0.13%. For the same compound, the Dose/g (Rattus norvegicus [22]) was 0.28%, the Dose/g (Rattus norvegicus [23]) was 0.25% and the Kp at 5 min [24] was 4.68. For the same compound, the Dose/g (Rattus norvegicus [25]) was 1.93%, the Dose/g (Rattus norvegicus [26]) was 0.53% and the Ratio (Rattus norvegicus [27]) was 2.35. The Dose/g (Rattus norvegicus [28]) was 0.4%, the Ratio (Rattus norvegicus [29]) was 2.43 and the Dose/g (Rattus norvegicus [30]) was 0.16%. For the same compound, the Dose/g (Rattus norvegicus [31]) was 0.15%, the Dose/g (Rattus norvegicus [32]) was 0.82% and the Dose/g (Rattus norvegicus [33]) was 0.36%. The Dose/g (Rattus norvegicus [34]) was 0.49%, the Dose/g (Rattus norvegicus [35]) was 0.07% and the Dose/g (Rattus norvegicus [36]) was 0.24%. For the same compound, the Dose/g (Rattus norvegicus [37]) was 0.13%, the Dose/g (Rattus norvegicus [38]) was 1.14% and the Kp at 5 min [39] was 2.33. For the same compound, the Ratio (Rattus norvegicus [40]) was 10.97, the Dose/g (Rattus norvegicus [41]) was 1.07% and the Dose/g (Rattus norvegicus [42]) was 0.91%. For the same compound, the Dose/g (Rattus norvegicus [43]) was 2.25% and the Dose/g (Rattus norvegicus [44]) was 0.1%.
